Measurements: ChEMBL document CHEMBL1154405, “An early response to environmental stress involves regulation of OmpX and OmpF, two enterobacterial outer membrane pore-forming proteins” (2007)
Active and inactive are the calls of the source. The rule behind the calls is not given here.

Columns and labels:
Escherichia coli [1] = test: Increase in ompX-lacZ expression in Escherichia coli deltaompX mutant assessed as increase in beta-galactosidase activity after 60 mins relative to control; assay type: functional, organism-based
Method in brief: (§1)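 Strains electrotransformed with an ompX–lacZ fusion plasmid (pMD08): E. coli JM109, MC1061 ompX::Cm, AG100, CH164 (marA), E. aerogenes ATCC 15038. Grown in LB (with or without NaCl) to OD600 0.2 at 37°C. Treated with subinhibitory stresses (MIC-derived) or NaCl osmotic shock. Miller units read after 60 min; means of five independent experiments with SD.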

Escherichia coli [2] = test: Increase in ompX-lacZ expression in Escherichia coli JM109 assessed as ompX upregulation after 60 mins relative to control; assay type: functional, organism-based; method in brief: as §1
Klebsiella aerogenes [3] = test: Increase in ompX-lacZ expression in Enterobacter aerogenes ATCC 15038 assessed as ompX upregulation after 60 mins relative to control; assay type: functional, organism-based; method in brief: as §1
Escherichia coli [4] = test: Increase in ompX-lacZ expression in Escherichia coli JM109 assessed as increase in beta-galactosidase activity after 60 mins relative to control; assay type: functional, organism-based; method in brief: as §1
Klebsiella aerogenes [5] = test: Increase in ompX-lacZ expression in Enterobacter aerogenes ATCC 15038 assessed as increase in beta-galactosidase activity after 60 mins relative to control; assay type: functional, organism-based; method in brief: as §1
Escherichia coli [6] = test: Increase in ompX-lacZ expression in marA-negative Escherichia coli CH164 mutant assessed as beta-galactosidase activity after 60 mins relative to control; assay type: functional; method in brief: as §1
Escherichia coli [7] = test: Increase in ompX-lacZ expression in Escherichia coli deltaompX mutant assessed as ompX upregulation after 60 mins relative to control; assay type: functional
Method in brief: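 E. coli ompX::Cm strain transformed by electroporation with pMD08 (ompX-lacZ fusion), grown in LB broth (with or without NaCl) to OD600 0.2. Stresses were then added at strain-specific subinhibitory concentrations derived from MICs; osmotic shock was given as NaCl. Cultures were incubated 60 min at 37°C with growth rate monitored. Miller-unit beta-galactosidase activity is the mean of five independent experiments with SD.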

Escherichia coli [8] = test: Effect on ompF-lacZ fusion translation in ompX-negative Escherichia coli mutant assessed as percent decrease in Miller units of beta-galactosidase activity after 90 mins relative to control; assay type: functional; set-up: scale not given: the % may be the effect or the level left
Method in brief: (§2)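 ompF promoter–lacZ fusions (pCeJa01, pCeJa02) carried in E. coli AG100 and its marA mutant CH164, and in MC1061 and MC1061 ompX::Cm. Cultures grown in LB (with or without NaCl) to OD600 0.2, then stress added at subinhibitory levels set per strain and promoter from MIC assays, 37°C. β-Galactosidase measured at time intervals (Miller method); percent decrease versus control, SD, Student t test.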

Escherichia coli [9] = test: Effect on ompF-lacZ fusion translation in wild type Escherichia coli AG100 assessed as percent decrease in Miller units of beta-galactosidase activity after 120 mins relative to control; assay type: functional; set-up: scale not given: the % may be the effect or the level left; method in brief: as §2
Escherichia coli [10] = test: Effect on ompF-lacZ fusion translation in wild type Escherichia coli MC1061 assessed as percent decrease in Miller units of beta-galactosidase activity after 60 mins relative to control; assay type: functional; set-up: scale not given: the % may be the effect or the level left
Method in brief: (§3)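 E. coli strains carrying ompF-lacZ reporter constructs (pCeJa01/pCeJa02) were grown in LB broth, with or without NaCl, to early exponential phase (OD600 0.2). Stress compounds were then added at subinhibitory concentrations, set from MICs for each strain and promoter, and incubation continued at 37°C. Beta-galactosidase activity (Miller method) was read at time intervals. Percent decrease versus control was calculated, with Student t test and standard deviations.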

Escherichia coli [11] = test: Effect on ompF-lacZ fusion translation in wild type Escherichia coli MC1061 assessed as percent decrease in Miller units of beta-galactosidase activity after 120 mins relative to control; assay type: functional; set-up: scale not given: the % may be the effect or the level left; method in brief: as §2
Escherichia coli [12] = test: Effect on ompF-lacZ fusion translation in wild type Escherichia coli AG100 assessed as percent decrease in Miller units of beta-galactosidase activity after 90 mins relative to control; assay type: functional; set-up: scale not given: the % may be the effect or the level left; method in brief: as §3
Escherichia coli [13] = test: Effect on ompF-lacZ fusion translation in wild type Escherichia coli MC1061 assessed as percent decrease in Miller units of beta-galactosidase activity after 90 mins relative to control; assay type: functional; set-up: scale not given: the % may be the effect or the level left; method in brief: as §2
Escherichia coli [14] = test: Effect on ompF-lacZ fusion translation in ompX-negative Escherichia coli mutant assessed as percent decrease in Miller units of beta-galactosidase activity after 120 mins relative to control; assay type: functional; set-up: scale not given: the % may be the effect or the level left; method in brief: as §2
Escherichia coli [15] = test: Effect on ompF-lacZ fusion translation in wild type Escherichia coli AG100 assessed as percent decrease in Miller units of beta-galactosidase activity after 60 mins relative to control; assay type: functional; set-up: scale not given: the % may be the effect or the level left; method in brief: as §2
Escherichia coli [16] = test: Effect on ompF-lacZ fusion transcription in wild type Escherichia coli AG100 assessed as percent decrease in Miller units of beta-galactosidase activity after 120 mins relative to control; assay type: functional; set-up: scale not given: the % may be the effect or the level left; method in brief: as §2
Escherichia coli [17] = test: Effect on ompF-lacZ fusion transcription in wild type Escherichia coli MC1061 assessed as percent decrease in Miller units of beta-galactosidase activity after 90 mins relative to control; assay type: functional; set-up: scale not given: the % may be the effect or the level left; method in brief: as §2
Escherichia coli [18] = test: Effect on ompF-lacZ fusion transcription in wild type Escherichia coli AG100 assessed as percent decrease in Miller units of beta-galactosidase activity after 60 mins relative to control; assay type: functional; set-up: scale not given: the % may be the effect or the level left; method in brief: as §2
Escherichia coli [19] = test: Effect on ompF-lacZ fusion transcription in ompX-negative Escherichia coli mutant assessed as percent decrease in Miller units of beta-galactosidase activity after 90 mins relative to control; assay type: functional; set-up: scale not given: the % may be the effect or the level left; method in brief: as §2
Escherichia coli [20] = test: Effect on ompF-lacZ fusion transcription in wild type Escherichia coli MC1061 assessed as percent decrease in Miller units of beta-galactosidase activity after 120 mins relative to control; assay type: functional; set-up: scale not given: the % may be the effect or the level left; method in brief: as §2
Escherichia coli [21] = test: Effect on ompF-lacZ fusion transcription in ompX-negative Escherichia coli mutant assessed as percent decrease in Miller units of beta-galactosidase activity after 120 mins relative to control; assay type: functional; set-up: scale not given: the % may be the effect or the level left; method in brief: as §2
Escherichia coli [22] = test: Effect on ompF-lacZ fusion transcription in marA-negative Escherichia coli CH164 mutant assessed as percent decrease in Miller units of beta-galactosidase activity after 120 mins relative to control; assay type: functional; set-up: scale not given: the % may be the effect or the level left; method in brief: as §3
Escherichia coli [23] = test: Effect on ompF-lacZ fusion translation in marA-negative Escherichia coli CH164 mutant assessed as percent decrease in Miller units of beta-galactosidase activity after 90 mins relative to control; assay type: functional; set-up: scale not given: the % may be the effect or the level left; method in brief: as §3
Escherichia coli [24] = test: Effect on ompF-lacZ fusion transcription in marA-negative Escherichia coli CH164 mutant assessed as percent decrease in Miller units of beta-galactosidase activity after 60 mins relative to control; assay type: functional; set-up: scale not given: the % may be the effect or the level left; method in brief: as §2
Escherichia coli [25] = test: Effect on ompF-lacZ fusion translation in ompX-negative Escherichia coli mutant assessed as percent decrease in Miller units of beta-galactosidase activity after 60 mins relative to control; assay type: functional; set-up: scale not given: the % may be the effect or the level left; method in brief: as §2
Escherichia coli [26] = test: Effect on ompF-lacZ fusion translation in marA-negative Escherichia coli CH164 mutant assessed as percent decrease in Miller units of beta-galactosidase activity after 60 mins relative to control; assay type: functional; set-up: scale not given: the % may be the effect or the level left; method in brief: as §3
Escherichia coli [27] = test: Effect on ompF-lacZ fusion transcription in marA-negative Escherichia coli CH164 mutant assessed as percent decrease in Miller units of beta-galactosidase activity after 90 mins relative to control; assay type: functional; set-up: scale not given: the % may be the effect or the level left; method in brief: as §2
Escherichia coli [28] = test: Effect on ompF-lacZ fusion translation in marA-negative Escherichia coli CH164 mutant assessed as percent decrease in Miller units of beta-galactosidase activity after 120 mins relative to control; assay type: functional; set-up: scale not given: the % may be the effect or the level left; method in brief: as §3
Escherichia coli [29] = test: Effect on ompF-lacZ fusion transcription in ompX-negative Escherichia coli mutant assessed as percent decrease in Miller units of beta-galactosidase activity after 60 mins relative to control; assay type: functional; set-up: scale not given: the % may be the effect or the level left; method in brief: as §2
Klebsiella aerogenes [30] = test: Induction of ompX-lacZ expression in Enterobacter aerogenes ATCC 15038 assessed as total RNA content after 30 mins by RT-PCR; assay type: functional, organism-based
Escherichia coli [31] = test: Effect on ompF-lacZ fusion transcription in wild type Escherichia coli AG100 assessed as percent decrease in Miller units of beta-galactosidase activity after 90 mins relative to control; assay type: functional; set-up: scale not given: the % may be the effect or the level left; method in brief: as §2
Escherichia coli [32] = test: Induction of ompX transcription in SoxS-positive Escherichia coli K12 relative to control; assay type: functional

| Compound | Activity (Escherichia coli [1]) | Activity (Escherichia coli [2]) | Activity (Klebsiella aerogenes [3]) | Activity (Escherichia coli [4]) | Activity (Klebsiella aerogenes [5]) | Activity (Escherichia coli [6]) | Activity (Escherichia coli [7]) | Activity (Escherichia coli [8]) | Activity (Escherichia coli [9]) | Activity (Escherichia coli [10]) | Activity (Escherichia coli [11]) | Activity (Escherichia coli [12]) | Activity (Escherichia coli [13]) | Activity (Escherichia coli [14]) | Activity (Escherichia coli [15]) | Activity (Escherichia coli [16]) | Activity (Escherichia coli [17]) | Activity (Escherichia coli [18]) | Activity (Escherichia coli [19]) | Activity (Escherichia coli [20]) | also measured |
| --- | --- | --- | --- | --- | --- | --- | --- | --- | --- | --- | --- | --- | --- | --- | --- | --- | --- | --- | --- | --- | --- |
| CCn1cc(C(=O)O)c(=O)c2ccc(C)nc21 | Active | Active | Active | Active | Active |  |  |  |  |  |  |  |  |  |  |  |  |  |  |  |  |
| NCCc1ccccc1 | Active | Active | Active | Active | Active |  |  |  |  |  |  |  |  |  |  |  |  |  |  |  |  |
| c1ccc(-c2ccccn2)nc1 [DIPYRIDYL] |  | Active | Active | Active | Active | Active | 2 | 19% | 55% | 7.4% | 18.4% | 53% | 16.1% | 28.6% | 52% |  |  |  |  |  |  |
| CCn1cc(C(=O)O)c(=O)c2cc(F)c(N3CCNCC3)cc21 [NORFLOXACIN] | Active | Active | Active | Active | Active | 1.5 |  | 21.7% | 16.6% |  | 27.5% |  | 27.1% | 22% | 14.1% | 8.2% | 14.9% | 13.2% | 18.6% | 24% | Activity (Escherichia coli [21]): 19.2% |
| CO[C@@H]1[C@@H](OC(N)=O)[C@@H](O)[C@H](Oc2ccc3c(O)c(NC(=O)c4ccc(O)c(CC=C(C)C)c4)c(=O)oc3c2C)OC1(C)C [NOVOBIOCIN] |  | Active | Active | Active | Active | Active | 2 | 45.3% | 46.8% | 21.3% | 50.9% | 39.8% | 38.4% | 55.2% | 48.5% | 25.7% | 28.6% | 25.5% | 25.3% | 36.5% | Activity (Escherichia coli [22]): 24.5%; Activity (Escherichia coli [23]): 21.2%; Activity (Escherichia coli [24]): 9.5%; Activity (Escherichia coli [25]): 28.4%; Activity (Escherichia coli [26]): 23.6%; Activity (Escherichia coli [27]): 20%; Activity (Escherichia coli [28]): 26.9%; Activity (Escherichia coli [29]): 17%; Activity (Klebsiella aerogenes [30]): Active; Activity (Escherichia coli [21]): 36%; Activity (Escherichia coli [31]): 32.6% |
| C[n+]1ccc(-c2cc[n+](C)cc2)cc1 [PARAQUAT] | Active | Active | Active | Active | Active |  |  |  |  |  |  |  |  |  |  |  |  |  |  |  | Activity (Escherichia coli [32]): 1.2 |
| O=C(O)c1ccccc1O [SALICYLIC ACID] |  | Active | Active | Active | Active |  | 2 | 40.9% | 49% | 42.5% | 45.6% | 51.8% | 46.8% | 43.7% | 59% | 15.8% | 25% | 29.9% | 26% | 17.3% | Activity (Escherichia coli [24]): 17.4%; Activity (Escherichia coli [25]): 35.3%; Activity (Escherichia coli [27]): 15.5%; Activity (Escherichia coli [29]): 21%; Activity (Klebsiella aerogenes [30]): Active; Activity (Escherichia coli [21]): 14.8%; Activity (Escherichia coli [31]): 25.7% |
